MrgX1 allo act = allosterically activates human MrgX1 receptor signaling | 310,000 compounds, 0.63% hits | MrgX1-HEK293, Fluo-4 calcium flux, FDSS; hits give high values | Q96LB2 | B-score at 10 µM;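 active = plate-corrected calcium response at least 3 library SD above typical, normal starting fluorescence, not activating the receptor alone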;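 note: compound read alongside a low EC10 to EC30 dose of BAM8-22 agonist; peak minus trough fluorescence over baseline measured at the second addition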
Target sequence (Q96LB2 whole entry, looked up): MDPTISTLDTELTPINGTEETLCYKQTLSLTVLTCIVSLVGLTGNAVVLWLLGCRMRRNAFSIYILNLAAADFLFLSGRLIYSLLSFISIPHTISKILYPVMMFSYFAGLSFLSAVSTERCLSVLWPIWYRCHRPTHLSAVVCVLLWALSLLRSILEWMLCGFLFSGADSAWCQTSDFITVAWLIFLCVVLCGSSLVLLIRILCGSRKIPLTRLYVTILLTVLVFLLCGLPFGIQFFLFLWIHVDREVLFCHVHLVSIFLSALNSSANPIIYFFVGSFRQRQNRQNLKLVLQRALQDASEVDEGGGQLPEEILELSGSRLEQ
RGS4 block = inhibitors of human RGS4; P49798; HEK293 M3R/RGS4 inducible, Fluo-4 calcium flux; hits give high values; triggered by carbachol at its EC20; B-score at 10 µM; 310,000 compounds, 0.45% hits;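 active = B-score, a plate-corrected calcium signal, over three deviations above library mean, with baseline fluorescence within five deviations of library mean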;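 note: RGS4 expression induced by doxycycline in cells with stable M3 receptor; B-score is computed from the integrated fluorescence ratio over baseline after carbachol; higher B-score means a larger calcium signal and so more RGS4 inhibition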
Target sequence (P49798 whole entry, looked up): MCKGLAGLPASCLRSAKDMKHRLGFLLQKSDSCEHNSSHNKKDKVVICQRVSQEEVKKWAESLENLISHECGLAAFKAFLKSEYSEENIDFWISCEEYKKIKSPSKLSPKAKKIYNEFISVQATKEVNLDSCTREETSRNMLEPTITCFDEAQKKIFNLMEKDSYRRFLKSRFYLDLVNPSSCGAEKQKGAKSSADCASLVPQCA
RGS4 pot = potentiators or activators of RGS4 | B-score at 10 µM | AID 463111 | HEK293 M3R/inducible RGS4, carbachol calcium flux Fluo4; hits give low values | 310,000 compounds, 0.92% hits;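 active = B-score of the integrated calcium signal more than 4 SD below the library mean, with starting fluorescence not abnormally high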;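 note: negative B-score means reduced calcium response which marks RGS4 activation or potentiation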
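Detection: kinetic calcium fluorescence imaging with Fluo4-AM dye, 2 µM / Material: HEK293 cells with stable M3R and inducible RGS4 / Schedule: recording 10 s baseline at 1 Hz, 100 s post-agonist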
MrgX1 agonist = activates human MrgX1 receptor signaling; 310,000 compounds, 0.44% hits; MrgX1-HEK293 cells, Fluo-4 calcium fluorescence, agonist mode; hits give high values; AID 588627; B-score at 10 µM; Q96LB2;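 active = calcium response B-score plate-corrected fluorescence ratio at least 3 library SD, with starting fluorescence B-score inside 5 SD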
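Assay system: stable human MrgX1 HEK293 cell line. Quantity: 15,000 cells per well. Schedule: cells plated overnight, dye loaded 0.5 h 37 °C, 0.5 h room temperature. Detection: Fluo-4 NW calcium-flux fluorescence, kinetic read. Read-out basis: peak-minus-minimum fluorescence over baseline, converted to B scores. Control set: positive and negative control wells on each plate.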
MrgX1 antagonist = blocks BAM8-22 activation of human MrgX1 receptor. MRGX1-HEK293 calcium flux, Fluo-4, BAM8-22 antagonism; hits give low values. 310,000 compounds, 1.3% hits. B-score at 10 µM. AID 588676. Q96LB2;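 active = calcium-response B-score plate-corrected more than 3 library SD below zero, starting fluorescence within 5 deviations, no agonist response on first addition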;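 note: peak minus trough fluorescence over baseline after final BAM8-22 challenge near maximal dose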
MrgX1 allo conf = human MrgX1 positive allosteric modulation, re-confirmation; shares compounds with MrgX1 allo act; MrgX1-HEK293, Fluo-4 calcium fluorescence, FDSS; activation (ratio percentage), % at 10 µM; 1,200 compounds, 13% hits;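 active = ratio at least 3 SD above the weak peptide control, stable starting fluorescence, no direct agonism earlier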;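 note: compound followed by low BAM8-22 agonist challenge near EC20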
HEK293 Ca flux = counter-screen for MrgX1 antagonists: effect in parental HEK293 cells | Fluo-4 calcium fluorescence, FDSS | shares compounds with MrgX1 antagonist | fluorescence ratio F(max-min)/F0 at 10 µM | AID 624111 | 4,000 compounds, 2% hits;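 active = duplicate-averaged calcium fluorescence ratio at least three times the standard deviation of buffer wells, a nonspecific response in parental cells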
HEK293 Ca counter = activity in parental HEK293 cells without MrgX1; AID 624114; parental HEK293 calcium flux, Fluo-4 fluorescence ratio; hits give high values; 4,000 compounds, 0.4% hits; fluorescence ratio F(max-min)/F0 at 10 µM; shares compounds with MrgX1 antagonist;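 active = calcium fluorescence ratio, averaged over duplicates, at least 3 SD of the buffer-well ratio, meaning a nonspecific response in receptor-free cells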;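 note: untransfected parental HEK293 lacking MrgX1 used as counterscreen for MrgX1 allosteric activators; fluorescence change taken during the second addition on a kinetic imager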
HEK293 Ca cntr2 = MrgX1 activator counter-screen hit in parental HEK293 cells; 4,000 compounds, 8.7% hits; Fluo-4 calcium fluorescence (FDSS); hits give high values; fluorescence ratio F(max-min)/F0 at 10 µM; shares compounds with MrgX1 antagonist;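 active = calcium fluorescence ratio at least three times the spread of buffer wells, meaning a non-specific response in parental cells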
* hit, by the source's call. An excerpt weighted towards active compounds, which were near 3.5% of everything screened.

For COc1ccc(OCC(=O)Nc2ccccc2-c2ccccc2)cc1 the results were MrgX1 allo act 12*, RGS4 block inactive, RGS4 pot inactive, MrgX1 agonist inactive, MrgX1 antagonist inactive, MrgX1 allo conf inactive, HEK293 Ca flux inactive, HEK293 Ca counter inactive and HEK293 Ca cntr2 inactive.
CC(C)c1ccc(NC(=S)Nc2ccc3[nH]c(=O)[nH]c3c2)cc1 was read as MrgX1 allo act 15*, RGS4 block inactive, RGS4 pot inactive, MrgX1 agonist inactive, MrgX1 antagonist inactive, MrgX1 allo conf inactive, HEK293 Ca flux inactive, HEK293 Ca counter inactive and HEK293 Ca cntr2 inactive.
For Cc1cc(=O)oc2cc(NC(=O)CCCC(=O)O)ccc12 the results were MrgX1 allo act inactive, RGS4 block inactive, RGS4 pot inactive, MrgX1 agonist inactive and MrgX1 antagonist inactive.
For O=C1C(=O)N(CCN2CCOCC2)C(c2ccncc2)/C1=C(/O)c1ccc2c(c1)OCO2 (stereo not drawn) the results were MrgX1 allo act 7.7*, RGS4 block inactive, RGS4 pot inactive, MrgX1 agonist inactive, MrgX1 antagonist inactive, MrgX1 allo conf inactive, HEK293 Ca flux inactive, HEK293 Ca counter inactive and HEK293 Ca cntr2 inactive.
For Cc1cccc(N2C(=O)C(O)=C(C(=O)c3cccs3)C2c2ccc(C(C)C)cc2)n1 (stereo not drawn) the results were MrgX1 allo act inactive, RGS4 block inactive, RGS4 pot inactive, MrgX1 agonist inactive and MrgX1 antagonist inactive.
CCOc1ccc(NC(=O)CN2CCN(C(=O)C3CCCO3)CC2)cc1 (stereo not drawn) was read as MrgX1 allo act inactive, RGS4 block inactive, RGS4 pot inactive, MrgX1 agonist inactive and MrgX1 antagonist inactive.
Screening Cc1ccc(Cn2ccnc2C(=O)Nc2ccccc2)cc1 returned MrgX1 allo act 9.7*, RGS4 block inactive, RGS4 pot inactive, MrgX1 agonist inactive, MrgX1 antagonist inactive, MrgX1 allo conf inactive, HEK293 Ca flux inactive, HEK293 Ca counter inactive and HEK293 Ca cntr2 inactive.
Screening COC(=O)c1ccccc1NC(=O)c1ccccc1N(C)S(=O)(=O)c1ccccc1 returned MrgX1 allo act inactive, RGS4 block inactive, RGS4 pot inactive, MrgX1 agonist inactive and MrgX1 antagonist inactive.
`CSc1cccc(NC(=S)N(CCC(C)C)C2CCN(C(C)=O)CC2)c1` gave MrgX1 allo act inactive, RGS4 block inactive, RGS4 pot inactive, MrgX1 agonist inactive and MrgX1 antagonist inactive.
`Cc1cc(/C=C(\C#N)C(=O)OCC#N)c(C)n1CC(C)C` gave MrgX1 allo act inactive, RGS4 block inactive, RGS4 pot inactive, MrgX1 agonist inactive and MrgX1 antagonist inactive.
For CCCCn1c(=O)[nH]c(=O)c2c1nc(CN1C(=O)c3ccccc3S1(=O)=O)n2CCC the results were MrgX1 allo act inactive, RGS4 block inactive, RGS4 pot inactive, MrgX1 agonist inactive and MrgX1 antagonist inactive.
`Cc1ccc(Nc2nnc(SCC3CCCCO3)s2)cc1` (stereo not drawn) gave MrgX1 allo act 8.5*, RGS4 block inactive, RGS4 pot inactive, MrgX1 agonist inactive, MrgX1 antagonist inactive, MrgX1 allo conf inactive, HEK293 Ca flux inactive, HEK293 Ca counter inactive and HEK293 Ca cntr2 inactive.
Screening CS(=O)(=O)N(Cc1cc2ccccc2[nH]c1=O)C1CCCCC1 returned MrgX1 allo act 6.8*, RGS4 block inactive, RGS4 pot inactive, MrgX1 agonist inactive, MrgX1 antagonist inactive, MrgX1 allo conf inactive, HEK293 Ca flux inactive, HEK293 Ca counter inactive and HEK293 Ca cntr2 inactive.
`O=C(c1ccco1)N1CCN(S(=O)(=O)c2ccc(Cl)s2)CC1` gave MrgX1 allo act inactive, RGS4 block inactive, RGS4 pot inactive, MrgX1 agonist inactive and MrgX1 antagonist inactive.
Screening COC(=O)C1=C(C(=O)OC)[C@@H]2N(Cc3ccccc3)c3ccccc3[C@@]23C[C@@H](C(=O)OC)N(C(=O)c2ccc(Br)cc2)C3=N1 returned MrgX1 allo act inactive, RGS4 block inactive, RGS4 pot inactive, MrgX1 agonist inactive and MrgX1 antagonist inactive.
O=C(CN1N=C(c2ccccc2)CCC1=O)NCCCN1CCc2ccccc2C1 was read as MrgX1 allo act inactive, RGS4 block inactive, RGS4 pot inactive, MrgX1 agonist inactive and MrgX1 antagonist inactive.
Cc1ccc(S(=O)(=O)N2CCOCC2)cc1NC(=O)COC(=O)c1cc(=O)[nH]c2ccccc12 was read as MrgX1 allo act 9.8*, RGS4 block inactive, RGS4 pot inactive, MrgX1 agonist inactive, MrgX1 antagonist inactive, MrgX1 allo conf inactive, HEK293 Ca flux inactive, HEK293 Ca counter inactive and HEK293 Ca cntr2 inactive.
`CC(=O)c1c(-c2ccc(C)cc2)nc2c3ccccc3ccn12` gave MrgX1 allo act 6.8*, RGS4 block inactive, RGS4 pot inactive, MrgX1 agonist inactive, MrgX1 antagonist inactive, MrgX1 allo conf 16%*, HEK293 Ca flux inactive, HEK293 Ca counter inactive and HEK293 Ca cntr2 inactive.
Screening CCOCCCn1c(=S)[nH]c2cc(C(=O)NCCOC)ccc2c1=O returned MrgX1 allo act inactive, RGS4 block inactive, RGS4 pot inactive, MrgX1 agonist inactive and MrgX1 antagonist inactive.
Screening CCOC(=O)c1c(-c2cccs2)csc1NC(=O)C(C)(C)C returned MrgX1 allo act 12*, RGS4 block inactive, RGS4 pot inactive, MrgX1 agonist inactive, MrgX1 antagonist inactive, MrgX1 allo conf inactive, HEK293 Ca flux inactive, HEK293 Ca counter inactive and HEK293 Ca cntr2 inactive.
For CCN(CC)S(=O)(=O)c1ccc(Cl)nc1 the results were MrgX1 allo act 9.3*, RGS4 block inactive, RGS4 pot inactive, MrgX1 agonist inactive, MrgX1 antagonist inactive, MrgX1 allo conf inactive, HEK293 Ca flux inactive, HEK293 Ca counter inactive and HEK293 Ca cntr2 inactive.
Screening O=C(NCCNC(=O)c1ccc(-c2ccc(Cl)c(Cl)c2)o1)c1cnccn1 returned MrgX1 allo act 7.2*, RGS4 block inactive, RGS4 pot inactive, MrgX1 agonist inactive, MrgX1 antagonist inactive, MrgX1 allo conf inactive, HEK293 Ca flux inactive, HEK293 Ca counter inactive and HEK293 Ca cntr2 inactive.

Screening data (PubChem BioAssay)
